Test results reported in paper PMC4077287 (Angewandte Chemie (International ed. in English), 2013).

Experiments:
[1] = tested on: caspase-3 level in HeLa tumor xenograft; test: Caspase-3 level detected in Dox-treated tumors; type: in vivo, nude mice; conditions: intratumoral Dox 0.2 mg, 4 days post treatment
Procedure, shortened: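 HeLa xenografts on the right shoulder of nude mice were imaged before and 4 days after intratumoral Dox (0.2 mg). The 18F-labeled caspase-3-activatable nano-aggregation tracer or its D-peptide control (5–15 MBq) was given i.v. by tail vein. Static 5 min PET scans were taken at 65, 125 and 182 min post injection. Tumor and muscle uptake was reported as %ID/g, with the tumor/muscle ratio taken from average region uptake.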

[2] = tested on: caspase-3 activity in HeLa cell lysates; test: Caspase-3 assay of lysates of Dox-treated HeLa cells; type: cell-based; conditions: doxorubicin 2 μM, 24 h
[3] = tested on: apoptotic tumors; conditions: ref 7a; cited from earlier work

SMILES	caspase-3 level increase in treated tumors [1] [fold]	caspase-3 activity of lysates of Dox-treated cells vs non-treated cells [2] [fold]	trend of uptake in apoptotic tumors over time after injection [3]
COc1cccc2c1C(=O)c1c(O)c3c(c(O)c1C2=O)C[C@@](O)(C(=O)CO)C[C@@H]3O[C@H]1C[C@H](N)[C@H](O)[C@H](C)O1 [Dox, doxorubicin]	1.9	9.5	
O=C1C(=O)N(Cc2cn(CC[18F])nn2)c2ccc(S(=O)(=O)N3CCCC3COc3ccc(F)cc3F)cc21 (stereo not drawn) [[^18F]ICMT-11]			decreased over the time after injection
